Measurements from paper PMC10558795 (Redox Biology, 2023).

Key:
[1] = test system: human NRF2 target genes in KYSE70 cells; experiment: RNAseq of KYSE70 cells; format: cell-based; details: PYR 10 μM for 72 h, MIT 20 nM for 72 h
Procedure, shortened: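 Total RNA from treated and control cells made into Illumina libraries and sequenced (150 bp). Reads aligned to hg38 with RefSeq annotation and counted per gene; DEGs called by fold-change cut-off and corrected p-values. Gene set enrichment analysis performed; overall NRF2 target-gene mRNA level calculated on natural log scale.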

[2] = test system: NFE2L2 mRNA and NRF2 target genes; experiment: qPCR of NFE2L2 mRNA and NRF2 target genes; format: cell-based, human
Procedure, shortened: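 Gene expression quantified by real-time PCR using gene-specific primers and TaqMan probes on a 96-well real-time PCR system.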

[3] = test system: NRF2 expression in Nrf2^WT MEEC; experiment: NRF2 expression in mouse esophageal epithelial cells; format: cell-based
Procedure, shortened: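 Nuclear and cytosolic fractions prepared with an extraction kit, or whole-cell lysates in RIPA buffer. Proteins separated by SDS-PAGE, transferred to nitrocellulose, blocked and probed with primary antibody overnight at 4 °C. Chemiluminescence detected on film and quantified by densitometry; band data as mean ± SD, Student's t-test.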

global translation = experiment: Protein synthesis assay; format: cell-based, human; details: KYSE70; PYR 10 μM, MIT 20 nM; CHX positive control
Procedure, shortened: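 KYSE70 cells (37 °C, 5% CO₂) seeded at 2000 cells/well in 96-well plates; exposed to test compound or cycloheximide (positive control) in triplicate. Global translation measured with a commercial protein synthesis assay kit per manufacturer's protocol; cells imaged on a high-content imager.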

adult wild-type mice = experiment: Dose-finding experiment in adult wild-type mice; format: in vivo, mouse
Procedure, shortened: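 Adult wild-type mice, n = 5 per group, dosed orally once daily for 4 weeks with test compound dissolved in N-methyl-2-pyrrolidone:PEG300 (1:9). Grooming, physical strength, movement and body weight tracked during dosing; blood collected for complete blood count, analysed by ANOVA.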

[4] = test system: Sox2CreER;LSL-Nrf2^E79Q/+ mice; experiment: Therapeutic effect on the NRF2^high esophageal phenotype in Sox2CreER; format: in vivo, mouse
Procedure, shortened: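 Sox2CreER;LSL-Nrf2^E79Q/+ mice induced with tamoxifen (75 mg/kg/day i.p., 5 days), then given oral test compound in N-methyl-2-pyrrolidone:PEG300 (1:9). Part of forestomach resected at Week 1; rest of forestomach and esophageal epithelium taken at Week 3 sacrifice, with BrdU 50 mg/kg i.p. 2 h before. Analysis by Western blotting, H&E, and IHC (DAB, no-primary-antibody controls).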

[5] = PYR given after tamoxifen induction

Structure (SMILES): CCc1nc(N)nc(N)c1-c1ccc(Cl)cc1 [PYR, Pyrimethamine]
- Overall mRNA expression level of human NRF2 target genes [1]: significantly reduced
- NFE2L2 mRNA and NRF2 target genes (AKR1B10, AKR1C2, AKR1C3, PGD, SLC7A11, TKT) by qPCR [2]: downregulation
- NRF2 expression [3]: upregulated NRF2 expression
- Global translation (global translation): Neither PYR (10 μM) nor MIT (20 nM) inhibited global translation
- Myelosuppression (complete blood count) (adult wild-type mice; 30 mg/kg/day): not myelosuppressive
- Myelosuppression (complete blood count) (adult wild-type mice; 60 mg/kg/day, p.o., 4 weeks): resulted in myelosuppression including leukopenia and lymphopenia
- Impact on body weight and general health (adult wild-type mice; 15, 30 and 60 mg/kg/day, p.o., 4 weeks): did not observe any negative impact
- NRF2^high esophageal phenotype ([4]; 30 mg/kg/day, p.o.): effectively inhibited
- Toxicity ([4]; 30 mg/kg/day, p.o.): no observed toxicity
- Expression of NRF2 and its target genes (HMOX1 and AKR1C3) in the esophageal epithelium [4, 5]: significantly inhibited the expression
- NQO1, GCLC and GCLM expression in the esophageal epithelium [4, 5]: inhibited, yet without statistical significance
- NRF2 expression in the forestomach [4, 5]: significantly inhibited
